Data as given in ChEMBL document CHEMBL1156144, “Biaryl ethers as novel non-nucleoside reverse transcriptase inhibitors with improved potency against key mutant viruses” (J Med Chem, 2009).

Legend:
[1] = test system: Human immunodeficiency virus; assay: Antiviral activity against HIV with reverse transcriptase Y181C mutant assessed as inhibition of viral replication; type: functional, organism-based; details: Human immunodeficiency virus 1
[2] = test system: Human immunodeficiency virus; assay: Antiviral activity against HIV with reverse transcriptase K103N mutant assessed as inhibition of viral replication; type: functional, organism-based; details: Human immunodeficiency virus 1
[3] = test system: Human immunodeficiency virus; assay: Antiviral activity against HIV with reverse transcriptase V106A/G190A/F227L mutant assessed as inhibition of viral replication; type: functional, organism-based; details: Human immunodeficiency virus 1
[4] = test system: Human immunodeficiency virus; assay: Antiviral activity against HIV with reverse transcriptase K103N/G190A double mutant assessed as inhibition of viral replication; type: functional, organism-based; details: Human immunodeficiency virus 1
[5] = test system: Human immunodeficiency virus; assay: Antiviral activity against HIV with reverse transcriptase K103N/Y181C/G190A mutant assessed as inhibition of viral replication relative to wild type; type: functional
[6] = test system: Human immunodeficiency virus; assay: Antiviral activity against HIV with reverse transcriptase Y188L mutant assessed as inhibition of viral replication relative to wild type; type: functional
[7] = test system: Human immunodeficiency virus; assay: Antiviral activity against HIV with reverse transcriptase L100I/K103N double mutant assessed as inhibition of viral replication relative to wild type; type: functional
[8] = test system: Human immunodeficiency virus; assay: Antiviral activity against HIV with reverse transcriptase Y181C mutant infected in human MT2 cells assessed as inhibition of viral replication measuring p24 level after 3 days in presence of 10% fetal bovine serum; type: functional; details: Human immunodeficiency virus 1, MT2, Serum, 72 h; read-out: CIC95
How it was run: (§1)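 Multiple-cycle replication (Spread) assay in MT2 cells with H9IIIB-background mutant virus. Cells were infected overnight at moi ≈ 0.01 without compound, washed, then cultured 3 days across a range of compound concentrations in medium with 10% FBS. p24 was measured in supernatants. CIC95 is the lowest concentration inhibiting replication by ≥95%, reported as the geometric mean of ≥2 determinations.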

[9] = test system: Human immunodeficiency virus; assay: Antiviral activity against HIV with reverse transcriptase CNDO mutant assessed as inhibition of viral replication; type: functional, organism-based; details: Human immunodeficiency virus 1
[10] = test system: Human immunodeficiency virus; assay: Antiviral activity against HIV with reverse transcriptase V106A/G190A/F227L mutant assessed as inhibition of viral replication relative to wild type; type: functional
[11] = test system: Human immunodeficiency virus; assay: Antiviral activity against HIV with reverse transcriptase K103N/Y181C double mutant assessed as inhibition of viral replication relative to wild type; type: functional
[12] = test system: Human immunodeficiency virus; assay: Antiviral activity against HIV with reverse transcriptase G190S mutant assessed as inhibition of viral replication; type: functional, organism-based; details: Human immunodeficiency virus 1
[13] = test system: Human immunodeficiency virus; assay: Antiviral activity against wild type HIV H9-3B infected in human MT2 cells assessed as inhibition of viral replication measuring p24 level after 3 days in presence of 50% normal human serum; type: functional; details: Human immunodeficiency virus 1, H9-3B, 72 h, read-out: CIC95
How it was run: (§2)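 Multiple-cycle spread assay in MT2 cells with wild-type H9IIIB virus. Cells were infected overnight at moi ≈ 0.01 without compound, washed, then cultured 3 days across varying compound concentrations in RPMI 1640 with 10% FBS or 50% NHS. p24 was measured in supernatants. CIC95 is the lowest concentration inhibiting replication ≥95%, as the geometric mean of ≥2 determinations.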

[14] = test system: Human immunodeficiency virus; assay: Antiviral activity against HIV with reverse transcriptase K101E/G190A double mutant assessed as inhibition of viral replication; type: functional, organism-based; details: Human immunodeficiency virus 1
[15] = test system: Human immunodeficiency virus; assay: Antiviral activity against HIV with reverse transcriptase L100I mutant assessed as inhibition of viral replication relative to wild type; type: functional
[16] = Inhibition of RNA-dependent DNA polymerase activity of wild type HIV reverse transcriptase assessed as BrdU incorporation by standard ECL assay; design: species or system Human immunodeficiency virus
How it was run: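 Purified recombinant wild-type RT polymerase activity was measured using a 500-nt heteropolymeric RNA template and a biotinylated DNA primer. BrdU incorporation was detected with a ruthenylated anti-BrdU antibody by electrochemiluminescence. Ki is the geometric mean of at least two determinations, each within 25% of the mean.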

[17] = test system: Human immunodeficiency virus; assay: Antiviral activity against HIV with reverse transcriptase CNDO mutant assessed as inhibition of viral replication relative to wild type; type: functional
[18] = test system: Human immunodeficiency virus; assay: Antiviral activity against wild type HIV H9-3B infected in human MT2 cells assessed as inhibition of viral replication measuring p24 level after 3 days in presence of 10% fetal bovine serum; type: functional; details: Human immunodeficiency virus 1, MT2, Serum; read-out: CIC95; how it was run: as §2
[19] = test system: Human immunodeficiency virus; assay: Antiviral activity against HIV with reverse transcriptase K103N/Y181C double mutant infected in human MT2 cells assessed as inhibition of viral replication measuring p24 level after 3 days in presence of 10% fetal bovine serum; type: functional; details: Human immunodeficiency virus 1, MT2, Serum, 72 h; read-out: CIC95; how it was run: as §1
[20] = test system: Human immunodeficiency virus; assay: Antiviral activity against HIV with reverse transcriptase K101E/G190A double mutant assessed as inhibition of viral replication relative to wild type; type: functional
[21] = test system: Human immunodeficiency virus; assay: Antiviral activity against HIV with reverse transcriptase MDRC4 mutant assessed as inhibition of viral replication; type: functional, organism-based; details: Human immunodeficiency virus 1
[22] = test system: Human immunodeficiency virus; assay: Antiviral activity against HIV with reverse transcriptase G190S mutant assessed as inhibition of viral replication relative to wild type; type: functional
[23] = test system: Human immunodeficiency virus; assay: Antiviral activity against HIV with reverse transcriptase L100I/K103N double mutant assessed as inhibition of viral replication; type: functional, organism-based; details: Human immunodeficiency virus 1
[24] = test system: Human immunodeficiency virus; assay: Antiviral activity against HIV with reverse transcriptase K101E/Y181C/G190A mutant assessed as inhibition of viral replication; type: functional, organism-based; details: Human immunodeficiency virus 1
[25] = test system: Human immunodeficiency virus; assay: Antiviral activity against HIV with reverse transcriptase Y181C/G190A double mutant assessed as inhibition of viral replication relative to wild type; type: functional
[26] = test system: Human immunodeficiency virus; assay: Antiviral activity against HIV with reverse transcriptase MDRC4 mutant assessed as inhibition of viral replication relative to wild type; type: functional
[27] = test system: Human immunodeficiency virus; assay: Antiviral activity against HIV with reverse transcriptase K103N/G190A double mutant assessed as inhibition of viral replication relative to wild type; type: functional
[28] = test system: Human immunodeficiency virus; assay: Antiviral activity against HIV with reverse transcriptase K103N/P225H double mutant assessed as inhibition of viral replication relative to wild type; type: functional
[29] = test system: Human immunodeficiency virus; assay: Antiviral activity against HIV with reverse transcriptase K101E/Y181C/G190A mutant assessed as inhibition of viral replication relative to wild type; type: functional
[30] = test system: Human immunodeficiency virus; assay: Antiviral activity against HIV with reverse transcriptase K103N/P225H double mutant assessed as inhibition of viral replication; type: functional, organism-based; details: Human immunodeficiency virus 1
[31] = test system: Human immunodeficiency virus; assay: Antiviral activity against HIV with reverse transcriptase Y181C mutant assessed as inhibition of viral replication relative to wild type; type: functional
[32] = test system: Human immunodeficiency virus; assay: Antiviral activity against HIV with reverse transcriptase L100I mutant assessed as inhibition of viral replication; type: functional, organism-based; details: Human immunodeficiency virus 1
[33] = test system: Human immunodeficiency virus; assay: Antiviral activity against HIV with reverse transcriptase G190A mutant assessed as inhibition of viral replication; type: functional, organism-based; details: Human immunodeficiency virus 1
[34] = test system: Human immunodeficiency virus; assay: Antiviral activity against HIV with reverse transcriptase Y188L mutant assessed as inhibition of viral replication; type: functional, organism-based; details: Human immunodeficiency virus 1
[35] = molecular target: Human immunodeficiency virus type 1 reverse transcriptase (Human immunodeficiency virus 1, UniProt Q72547, K103N); assay: Inhibition of RNA-dependent DNA polymerase activity of recombinant HIV reverse transcriptase K103N mutant assessed as BrdU incorporation by standard ECL assay
[36] = test system: Human immunodeficiency virus; assay: Antiviral activity against HIV with reverse transcriptase K103N/Y181C/G190A mutant assessed as inhibition of viral replication; type: functional, organism-based; details: Human immunodeficiency virus 1
[37] = test system: Human immunodeficiency virus; assay: Antiviral activity against HIV with reverse transcriptase G190A mutant assessed as inhibition of viral replication relative to wild type; type: functional
[38] = test system: Human immunodeficiency virus; assay: Antiviral activity against HIV with reverse transcriptase K103N mutant assessed as inhibition of viral replication relative to wild type; type: functional
[39] = test system: Human immunodeficiency virus; assay: Antiviral activity against HIV with reverse transcriptase K103N/Y181C double mutant assessed as inhibition of viral replication; type: functional, organism-based; details: Human immunodeficiency virus 1
[40] = test system: Human immunodeficiency virus; assay: Antiviral activity against HIV with reverse transcriptase Y181C/G190A double mutant assessed as inhibition of viral replication; type: functional, organism-based; details: Human immunodeficiency virus 1
[41] = test system: Human immunodeficiency virus; assay: Antiviral activity against HIV with reverse transcriptase K103N mutant infected in human MT2 cells assessed as inhibition of viral replication measuring p24 level after 3 days in presence of 10% fetal bovine serum; type: functional; details: Human immunodeficiency virus 1, MT2, Serum, 72 h; read-out: CIC95; how it was run: as §1

With N#Cc1cc(Cl)cc(Oc2cc(OCc3n[nH]c4ncccc34)ccc2Cl)c1 the IC50 [1] was 3.1 nM, the IC50 [2] was 1.6 nM and the IC50 [3] was > 1000 nM. The IC50 [4] was 2.4 nM, the “fold change (FC)” value [5] was 28.09 and the “fold change (FC)” value [6] was 560.18. The “fold change (FC)” value [7] was 15, the IC95 [8] was 22 nM and the IC50 [9] was 1.1 nM. The “fold change (FC)” value [10] was >909, the “fold change (FC)” value [11] was 21.45 and the IC50 [12] was 4.8 nM. For the same molecule, the IC95 [13] was 52 nM, the IC50 [14] was 2.1 nM and the “fold change (FC)” value [15] was 0.64. For the same molecule, the Ki [16] was 0.1 nM, the “fold change (FC)” value [17] was 1 and the IC95 [18] was 10 nM. For the same molecule, the IC95 [19] was 53 nM, the “fold change (FC)” value [20] was 1.91 and the IC50 [21] was 5.1 nM. The “fold change (FC)” value [22] was 4.36, the IC50 [23] was 16.5 nM and the IC50 [24] was 11.6 nM. The “fold change (FC)” value [25] was 4.18, the “fold change (FC)” value [26] was 4.64 and the “fold change (FC)” value [27] was 2.18. For the same molecule, the “fold change (FC)” value [28] was 3.27, the “fold change (FC)” value [29] was 10.55 and the IC50 [30] was 3.6 nM. The “fold change (FC)” value [31] was 2.82, the IC50 [32] was 0.7 nM and the IC50 [33] was 1.8 nM. For the same molecule, the IC50 [34] was 616 nM, the Ki [35] was 0.2 nM and the IC50 [36] was 30.9 nM. The “fold change (FC)” value [37] was 1.64, the “fold change (FC)” value [38] was 1.45 and the IC50 [39] was 23.6 nM. It also gave an IC50 [40] of 4.6 nM and an IC95 [41] of 15 nM.
